Results from paper PMC4844355 (Cellular and Molecular Gastroenterology and Hepatology, 2016).
Converted amounts (≈) assume the structure as drawn. “Also recorded” adds a separate entry of the source.

Assays:
human wild-type CFTR = human wild-type CFTR (Homo sapiens, UniProt P13569); test: Short-circuit current in FRT cells expressing wild-type human CFTR; type: cell-based
Procedure, shortened: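 FRT cells stably expressing wild-type human CFTR grown on porous filters. Basolateral membrane permeabilized with 250 μg/mL amphotericin B. Apical side given a Cl⁻ gradient (65 mmol/L NaCl replaced by Na gluconate, 2 mmol/L CaCl2) against HEPES-buffered basolateral saline, pH 7.3, 37°C. Forskolin, test compound, then CFTRinh-172 (10 μmol/L) added. Concentration dependence: mean ± SEM, n = 3 cultures.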

ΔF508-CFTR = ΔF508-CFTR (Homo sapiens, UniProt P13569, DEL508-508); test: Short-circuit current in FRT cells expressing ΔF508-CFTR; type: cell-based; conditions: FRT cells expressing ΔF508-CFTR after overnight incubation with corrector VX-809
Procedure, shortened: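 Short-circuit current in FRT cells expressing ΔF508-CFTR, pre-corrected with 3 μmol/L VX-809 at 37°C for 24 h. Responses recorded to added forskolin, test compound and VX-770, with CFTRinh-172 (10 μmol/L) where indicated. Traces representative of 3 experiments.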

cAMP = test: GloSensor luminescence cAMP assay in FRT null cells; type: cell-based, rat; conditions: 5 μmol/L, 10 minutes
Procedure, shortened: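 FRT null cells stably transfected with a GloSensor cAMP plasmid, grown to confluence and washed 3× in PBS. Incubated 10 min with 5 μmol/L test compound, without or with forskolin (100 nmol/L). cAMP read by luminescence. Positive controls: forskolin 100 nmol/L and 20 μmol/L, forskolin plus IBMX 100 μmol/L. Mean ± SEM, n = 4–8.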

[1] = system: loperamide-induced mouse model of constipation; test: Loperamide-induced constipation model in wild-type mice; type: in vivo; conditions: for Stool weight, pellet number and water content (3 hours): 10 mg/kg intraperitoneal, loperamide-treated wild-type mice; for Normalization of stool output as percent of the maximal CFTRact-J027 response: 0.5 mg/kg oral
Procedure, shortened: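 Female CD1 mice (8–10 wk) given loperamide 0.3 mg/kg IP. Test compound (0.1–10 mg/kg) or vehicle given IP at the same time, or orally 1 h before. Mice then housed singly in metabolic cages and stool collected for 3 h: total weight, pellet number, and water content after drying at 80°C for 24 h. Mean ± SEM; 6 mice per group, dose-response 4–6 per group.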

[2] = system: cystic fibrosis mice (ΔF508 homozygous); type: in vivo, mouse; conditions: loperamide model; cystic fibrosis mice lacking functional CFTR
Procedure, shortened: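 ΔF508-homozygous cystic fibrosis mice run in the same loperamide protocol as wild-type mice (0.3 mg/kg IP, test compound or vehicle). Stool collected for 3 h in metabolic cages; weight, pellet number, and water content measured after drying at 80°C for 24 h. 3–6 mice per group.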

[3] = system: loperamide-treated wild-type mice; test: Whole-gut transit time in loperamide-treated wild-type mice; type: in vivo, mouse; conditions: 10 mg/kg IP with loperamide at zero time
Procedure, shortened: (§1)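 Marker (200 μL; 5% Evans Blue, 5% gum Arabic) given by oral gavage at zero time. At the same time, loperamide (0.3 mg/kg) and test compound (10 mg/kg) or vehicle given IP, to wild-type or cystic fibrosis mice. Whole-gut transit time taken as the time the marker appears in stool.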

cystic fibrosis mice = test: Whole-gut transit time in cystic fibrosis mice; type: in vivo, mouse; conditions: 10 mg/kg IP
Procedure, shortened: as §1

[4] = system: isolated mouse ileum and colon strips; test: Ex vivo contractility of isolated intestinal strips; conditions: added alone or in the presence of 10 μmol/L loperamide
[5] = system: closed midjejunal loops in wild-type mice; test: Intestinal fluid secretion in closed midjejunal loops, wild-type mice; type: in vivo, mouse; conditions: 100 μg per loop, 90 minutes
Procedure, shortened: (§2)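 Mice fasted 24 h with 5% dextrose water only, then anaesthetised with isoflurane and kept at 36–38°C. Closed midjejunal loops (2–3 cm) tied off by sutures and injected with 100 μL vehicle or 100 μg test compound in vehicle. Incision closed and mice recovered. Loops removed at 90 min; loop weight/length taken as fluid secretion. 4 loops per group.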

[6] = system: closed midjejunal loops in cystic fibrosis mice; test: Intestinal fluid secretion in closed midjejunal loops, cystic fibrosis mice; type: in vivo, mouse; conditions: 100 μg per loop, 90 minutes
Procedure, shortened: as §2

[7] = system: closed midjejunal loops of cystic fibrosis mice; test: Intestinal fluid absorption in closed midjejunal loops, cystic fibrosis mice; type: in vivo, mouse; conditions: 100 μg per loop, 30 minutes
[8] = In vitro metabolic stability in mouse liver microsomes; type: in vitro ADME
Procedure, shortened: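 Test compound (5 μmol/L) incubated at 37°C for set times with mouse liver microsomes (1 mg protein/mL) in 100 mmol/L potassium phosphate with 1 mmol/L NADPH. Reaction chilled on ice and extracted with ice-cold ethyl acetate, then centrifuged. Supernatant dried, residue taken up in acetonitrile:water 3:1, and parent measured by LC-MS.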

[9] = Pharmacokinetics in mice after bolus IP or oral administration; type: in vivo, mouse
Procedure, shortened: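 Female CD1 mice dosed once with 10 mg/kg test compound in saline containing 5% DMSO and 10% Kolliphor HS 15, IP or orally. Blood taken by orbital puncture at 15, 30, 60, 150, 240 and 360 min, and plasma separated by centrifugation. Levels measured by LC-MS against calibration standards spiked into untreated mouse plasma. Mean ± SEM, 3 mice per group.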

FRT cells = test: In vitro cytotoxicity by Alamar Blue assay; type: cell-based, rat
Procedure, shortened: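 FRT cells exposed to 25 μmol/L test compound for 8 and 24 h, with viability read by Alamar Blue. Mean ± SEM, n = 3 cultures.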

[10] = 7-day oral toxicity study in mice; type: in vivo, mouse
Procedure, shortened: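 Mice received 10 mg/kg test compound or vehicle orally once daily for 7 days. One hour after the last dose, loperamide 0.3 mg/kg IP was given and stool was collected for 3 h. At 4 h after the last dose: complete blood count, serum chemistry, body weight and lung wet/dry weight ratio. Mean ± SEM, 5 mice per group.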

loperamide-treated mice = test: Efficacy in loperamide model after 7-day chronic oral administration; type: in vivo, mouse; conditions: 10 mg/kg orally for 7 days, loperamide 1 hour after final dose
Solubility limit = type: physicochemical
[11] = system: constipation-predominant irritable bowel syndrome patients; conditions: cited from earlier work
[12] = system: chronic constipation patients; conditions: placebo 0.9; cited from earlier work
[13] = 10 mg/kg orally once a day for 7 days
[14] = 10 mg/kg orally once per day for 7 days, mean ± SEM, 5 mice

Molecule: Nc1ccc([N+](=O)[O-])cc1-c1nc2ccccc2n(Cc2ccccc2)c1=O [CFTRact-J027, 3-(2-amino-5-nitrophenyl)-1-benzylquinoxalin-2(1H)-one]
- CFTR activation at 3 μmol/L (human wild-type CFTR; FRT cells expressing wild-type CFTR, 3 μmol/L): nearly full activation
- CFTR activation (short-circuit current) (human wild-type CFTR; FRT cells, wild-type CFTR, forskolin produced minimal further increase): fully activated CFTR
- CFTR activation in the absence of forskolin (human wild-type CFTR; FRT cells, wild-type CFTR, no forskolin, data not shown): Little CFTR activation
- Potentiation of ΔF508-CFTR (ΔF508-CFTR): only a weak potentiator; also recorded: substantially less potent than ivacaftor
- Cellular cAMP, compound added alone (cAMP): does not increase cellular cAMP
- Cellular cAMP, compound added together with forskolin (cAMP; with forskolin): does not increase cAMP further
- Stool weight, pellet number and water content (3 hours) [1]: normalized each of the stool parameters
- Stool output and water content, oral administration ([1]; 10 mg/kg oral 1 hour before loperamide, loperamide-treated mice): effective in normalizing stool output and water content
- Stool output and water content in control mice, oral administration ([1]; 10 mg/kg oral, control mice): no effect
- Stool output or water content in control mice ([1]; intraperitoneal, control (non-loperamide-treated) mice): did not affect stool output or water content
- 50% effective dose, IP administration ([1]; loperamide model, intraperitoneal): 2 mg/kg
- Stool output and water content in cystic fibrosis mice [2]: without effect
- Whole-gut transit time [3]: normalized
- Whole-gut transit time in cystic fibrosis mice (cystic fibrosis mice): no effect
- Intestinal contraction [4]: no effect
- Increase in loop weight/length ratio (fluid secretion) [5]: 140%
- Loop fluid secretion in cystic fibrosis mice [6]: without effect
- Intestinal fluid absorption [7]: did not affect intestinal fluid absorption
- Original compound remaining at 60 minutes ([8]; mouse liver microsomes, 60 minutes): 7%
- half-life at 5 μmol/L ([8]; mouse, liver microsomes): ~21 min
- half-life ([9]; female, CD1, mouse, serum, ip, 10 mg/kg): ~16 min
- concentration at 30 minutes ([9]; female, CD1, mouse, serum, po, 10 mg/kg): 180 nM
- Serum concentration at 150 minutes after IP administration ([9]; mice, 10 mg/kg IP, 150 minutes): undetectable
- Blood levels after oral administration ([9]; mice, 10 mg/kg oral): less than 200 nmol/L
- Serum concentration at other time points after oral administration ([9]; mice, 10 mg/kg oral, time points other than 30 minutes): undetectable
- Oral bioavailability ([9]; mice, 10 mg/kg oral, 10 mg/kg): minimal bioavailability; also recorded: very low bioavailability
- Non-cytotoxic concentration relative to EC50 for CFTR activation (FRT cells; 25 μmol/L versus EC50): more than 100 fold
- Cytotoxicity (Alamar Blue) (FRT cells; 25 μmol/L, FRT cells, 8 and 24 hours): did not show cytotoxicity
- Body weight [10, 13]: did not change body weight
- Lung water content (lung wet/dry weight ratio) [10, 13]: normal lung water content
- Major serum chemistry and blood parameters [10, 13]: did not affect the major serum chemistry and blood parameters
- ALP level [10, 14]: 53 ± 2.5 U/L
- ALT level [10, 14]: 44 ± 6 U/L
- AST level [10, 14]: 105 ± 11 U/L
- Albumin level [10, 14]: 2.9 ± 0.03 g/dL
- BUN level [10, 14]: 18.4 ± 1.2 mg/dL
- Bicarbonate level [10, 14]: 16 ± 1.7 mmol/L
- CK level [10, 14]: 312 ± 62 U/L
- Calcium level [10, 14]: 8.5 ± 0.04 mg/dL
- Chloride level [10, 14]: 115 ± 1 mmol/L
- Cholesterol level [10, 14]: 121 ± 6 mg/dL
- Creatinine level [10, 14]: 0.2 ± 0 mg/dL
- Globulin level [10, 14]: 2.2 ± 0.1 g/dL
- Glucose level [10, 14]: 164 ± 6 mg/dL
- Hemoglobin level [10, 14]: 12.8 ± 0.3 g/dL
- Leukocyte level [10, 14]: 1.9 ± 0.5 10^3/μL
- Phosphorus level [10, 14]: 6.8 ± 0.3 mg/dL
- Potassium level [10, 14]: 4.4 ± 0.1 mmol/L
- Sodium level [10, 14]: 151 ± 0.7 mmol/L
- Thrombocyte level [10, 14]: 900 ± 48 10^3/μL
- Total bilirubin level [10, 14]: 0.1 ± 0 mg/dL
- Total protein level [10, 14]: 5.2 ± 0.1 g/dL
- Stool output and water content after chronic administration (loperamide-treated mice): remained effective in normalizing stool output and water content
- solubility (Solubility limit): ~25 µM (≈ 9.31 µg/mL)

Molecule: Cn1c(=O)c(-c2cc([N+](=O)[O-])ccc2N)nc2ccccc21 [inactive chemical analog of CFTRact-J027, 3-(2-amino-5-nitrophenyl)-1-(methyl)-2(1H)-quinoxalinone]
- Stool weight, pellet number and water content (3 hours) [1]: not effective

Molecule: CCCCC(F)(F)[C@@]1(O)CC[C@H]2[C@@H](CC(=O)[C@@H]2CCCCCCC(=O)O)O1 [lubiprostone, reference compound]
- Normalization of stool output as percent of the maximal CFTRact-J027 response ([1]; loperamide-treated mice): 50%
- Overall response rate [11]: approximately 13%

Molecule: linaclotide [reference compound]
- Normalization of stool output as percent of the maximal CFTRact-J027 response ([1]; loperamide-treated mice): 35%
- CSBM per week [12]: ~2.5
